ChEMBL document CHEMBL1275497, “Genetic and structural insights into the dissemination potential of the extremely broad-spectrum class A beta-lactamase KPC-2 identified in an Escherichia coli strain and an Enterobacter cloacae strain isolated from the same patient in France” (2008)
Values after ≈ are worked out from the molar mass of the structure shown.

Tests used:
[1] = tested on: Escherichia coli; assay: Activity of Escherichia coli 2138 beta-lactamase KPC-2 by spectrophotometry
Outline: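 KPC-2 was expressed in E. coli BL21(DE3) grown in LB with 50 µg/ml kanamycin and induced with 0.4 mM IPTG. It was purified by Q Sepharose, then Bioscale S cation exchange with a 0–1 M NaCl gradient in 40 mM Bis-Tris pH 5.9, then Superdex 75. Km and kcat were measured spectrophotometrically at 37°C in 50 mM phosphate buffer, pH 7.0, using previously described absorption coefficients.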

[2] = tested on: Enterobacter cloacae; assay: Antimicrobial activity against blaKPC-2, blaKLUC-2 and blaTEM-1 producing Enterobacter cloacae 7506 by Etest method; assay type: functional
[3] = tested on: Escherichia coli; assay: Antimicrobial activity against blaKPC-2 and blaTEM-1 producing Escherichia coli 2138 by Etest method; assay type: functional
[4] = tested on: Escherichia coli; assay: Antimicrobial activity against Escherichia coli J53 by Etest method; assay type: functional
[5] = tested on: Escherichia coli; assay: Antimicrobial activity against Escherichia coli TOP10 by Etest method in presence of beta-lactamase inhibitor clavulanic acid; assay type: functional
Outline: (§1)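 MIC by Etest on E. coli Top10 host and its transformants. Transformants were obtained by electroporating plasmid DNA extracted from the clinical E. coli isolate.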

[6] = tested on: Escherichia coli; assay: Antimicrobial activity against Escherichia coli J53 harboring blaKPC-2 and blaTEM-1 gene by Etest method in presence of beta-lactamase inhibitor clavulanic acid; assay type: functional
Outline: (§2)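 MIC by Etest on E. coli J53 (Rifr) recipient and its transconjugants. Transconjugants came from liquid and solid mating at 1:1 and 4:1 recipient:donor ratios in brain heart infusion (37°C, 3 h), then filter mating for 18 h at 37°C. Selection was on LB agar with ampicillin (100 µg/ml), ticarcillin (50 µg/ml) and rifampin (1000 µg/ml).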

[7] = tested on: Escherichia coli; assay: Antimicrobial activity against Escherichia coli TOP10 harboring blaKPC-2 and blaTEM-1 gene by Etest method; assay type: functional
Outline: (§3)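 Strain is an E. coli Top10 transformant obtained by electroporation of plasmid DNA extracted from E. coli 2138. MICs were read by Etest.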

[8] = tested on: Escherichia coli; assay: Antimicrobial activity against Escherichia coli J53 by Etest method in presence of beta-lactamase inhibitor clavulanic acid; assay type: functional; outline: as §2
[9] = tested on: Escherichia coli; assay: Antimicrobial activity against Escherichia coli TOP10 harboring blaKPC-2 and blaTEM-1 gene by Etest method in presence of beta-lactamase inhibitor clavulanic acid; assay type: functional; outline: as §1
[10] = tested on: Enterobacter cloacae; assay: Antimicrobial activity against blaKPC-2, blaKLUC-2 and blaTEM-1 producing Enterobacter cloacae 7506 by Etest method in presence of beta-lactamase inhibitor clavulanic acid; assay type: functional
[11] = tested on: Escherichia coli; assay: Antimicrobial activity against Escherichia coli TOP10 by Etest method; assay type: functional
[12] = tested on: Escherichia coli; assay: Antimicrobial activity against blaKPC-2 and blaTEM-1 Escherichia coli 2138 by Etest method in presence of beta-lactamase inhibitor clavulanic acid; assay type: functional
Outline: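 MIC read by Etest on the clinical E. coli isolate recovered from a patient hospitalized in France.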

[13] = tested on: Escherichia coli; assay: Antimicrobial activity against Escherichia coli J53 harboring blaKPC-2 and blaTEM-1 by Etest method; assay type: functional
Outline: (§4)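 Strain is an E. coli J53 (rifampin-resistant) transconjugant from E. cloacae 7506. Donor and recipient were mixed at 1:1 and 4:1, shaken in brain heart infusion at 37°C for 3 h, then held on a filter on BHI agar for 18 h at 37°C. Transconjugants were selected on LB agar with ampicillin 100 µg/ml, ticarcillin 50 µg/ml and rifampin 1000 µg/ml. MICs were read by Etest.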

[14] = tested on: Escherichia coli; assay: Antimicrobial activity against blaKPC-2 producing Escherichia coli DH5alpha by Etest method; conditions: DH5[alpha]
[15] = tested on: Escherichia coli; assay: Antimicrobial activity against blaKPC-2 and blaTEM-1 producing Escherichia coli 2138 by Etest method in presence of beta-lactamase inhibitor Tazobactam; assay type: functional
[16] = tested on: Escherichia coli; assay: Antimicrobial activity against Escherichia coli TOP10 harboring blaKPC-2 and blaTEM-1 gene by Etest method in presence of beta-lactamase inhibitor Tazobactam; assay type: functional; outline: as §3
[17] = tested on: Escherichia coli; assay: Antimicrobial activity against Escherichia coli J53 harboring blaKPC-2 and blaTEM-1 gene by Etest method in presence of beta-lactamase inhibitor Tazobactam; assay type: functional; outline: as §4
[18] = tested on: Escherichia coli; assay: Antimicrobial activity against Escherichia coli J53 by Etest method in presence of beta-lactamase inhibitor Tazobactam; assay type: functional
[19] = tested on: Enterobacter cloacae; assay: Antimicrobial activity against blaKPC-2, blaKLUC-2 and blaTEM-1 producing Enterobacter cloacae 7506 by Etest method in presence of beta-lactamase inhibitor Tazobactam; assay type: functional
[20] = tested on: Escherichia coli; assay: Antimicrobial activity against Escherichia coli TOP10 by Etest method in presence of beta-lactamase inhibitor Tazobactam; assay type: functional

Row | Structure (SMILES) | Km [1] [µM] | kcat [1] [s⁻¹] | MIC [2] [µg/mL] | MIC [3] [µg/mL] | MIC [4] [µg/mL] | MIC [7] [µg/mL] | MIC [11] [µg/mL] | MIC [13] [µg/mL] | also measured
1 | CC(=O)OCC1=C(C(=O)O)N2C(=O)[C@@H](NC(=O)Cc3cccs3)[C@H]2SC1 | 141 | 106 | – | – | – | – | – | – | –
2 | CC1(C)S[C@@H]2[C@H](NC(=O)Cc3ccccc3)C(=O)N2[C@H]1C(=O)O | 44 | 45 | – | – | – | – | – | – | –
3 | CC1(C)S[C@@H]2[C@H](NC(=O)[C@H](N)c3ccccc3)C(=O)N2[C@H]1C(=O)O | 29 | 20 | – | – | – | – | – | – | –
4 | CO/N=C(\C(=O)N[C@@H]1C(=O)N2C(C(=O)O)=C(COC(N)=O)CS[C@H]12)c1ccco1 | 160 | 66 | – | – | – | – | – | – | –
5 | CO/N=C(\C(=O)N[C@@H]1C(=O)N2C(C(=O)[O-])=C(C[n+]3cccc4c3CCC4)CS[C@H]12)c1csc(N)n1 | 251 | 12 | – | – | – | – | – | – | –
6 | CC1(C)S[C@@H]2[C@H](NC(=O)[C@H](N)c3ccc(O)cc3)C(=O)N2[C@H]1C(=O)O [AMOXICILLIN] | – | – | > 256 | > 256 | 3 (≈ 8.21 µM) | > 256 | 3 (≈ 8.21 µM) | > 256 | MIC [5]: 2 µg/mL; MIC [6]: 16 µg/mL; MIC [8]: 2 µg/mL; MIC [9]: 48 µg/mL; MIC [10]: 96 µg/mL; MIC [12]: 24 µg/mL
7 | C[C@H]1[C@H](NC(=O)/C(=N\OC(C)(C)C(=O)O)c2csc(N)n2)C(=O)N1S(=O)(=O)O [AZTREONAM] | 35 | 3 | – | 64 (≈ 147 µM) | < 0.016 | 24 (≈ 55.1 µM) | 0.047 (≈ 0.108 µM) | 8 (≈ 18.4 µM) | –
8 | CO/N=C(\C(=O)N[C@@H]1C(=O)N2C(C(=O)O)=C(COC(C)=O)CS[C@H]12)c1csc(N)n1 [CEFOTAXIME] | 174 | 66 | > 32 | 16 (≈ 35.1 µM) | 0.032 (≈ 0.0703 µM) | 12 (≈ 26.3 µM) | 0.047 (≈ 0.103 µM) | 4 (≈ 8.78 µM) | –
9 | CC(C)(O/N=C(\C(=O)N[C@@H]1C(=O)N2C(C(=O)[O-])=C(C[n+]3ccccc3)CS[C@H]12)c1csc(N)n1)C(=O)O [CEFTAZIDIME] | – | – | 32 (≈ 58.5 µM) | 8 (≈ 14.6 µM) | 0.064 (≈ 0.117 µM) | 6 (≈ 11 µM) | 0.19 (≈ 0.348 µM) | 2 (≈ 3.66 µM) | MIC [14]: 32 µg/mL (≈ 58.5 µM)
10 | C[C@@H](O)[C@H]1C(=O)N2C(C(=O)O)=C(SCCNC=N)C[C@H]12 [IMIPENEM ANHYDROUS] | 88 | 20 | 3 (≈ 10 µM) | 3 (≈ 10 µM) | 0.094 (≈ 0.314 µM) | 1.5 (≈ 5.01 µM) | 0.19 (≈ 0.635 µM) | 0.5 (≈ 1.67 µM) | –
11 | CCN1CCN(C(=O)N[C@@H](C(=O)N[C@@H]2C(=O)N3[C@@H]2SC(C)(C)[C@@H]3C(=O)O)c2ccccc2)C(=O)C1=O [PIPERACILLIN] | 51 | 40 | > 256 | > 256 | 0.38 (≈ 0.734 µM) | > 256 | 0.75 (≈ 1.45 µM) | > 256 | MIC [15]: > 256 µg/mL; MIC [16]: > 256 µg/mL; MIC [17]: > 256 µg/mL; MIC [18]: 0.38 µg/mL; MIC [19]: > 256 µg/mL; MIC [20]: 0.75 µg/mL
12 | CC1(C)S[C@@H]2[C@H](NC(=O)[C@H](C(=O)O)c3ccsc3)C(=O)N2[C@H]1C(=O)O [TICARCILLIN] | – | – | > 256 | > 256 | 1.5 (≈ 3.9 µM) | > 256 | 1.5 (≈ 3.9 µM) | > 256 | –
